# Results from article PMC6247064 (Cancer Science, 2018).
# System: Japanese patients with advanced solid tumors
# Experiment: Phase 1 study: safety, tolerability, DLT and treatment-emergent adverse events
# Format: in vivo, human
# In short: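 Open-label single-arm dose levels of 80 or 105 mg/m2 IV were given on day 1 of 14-day cycles, with at most 6 patients per level. Adverse events were graded by CTCAE v4.03. DLTs were related events in cycle 1 meeting predefined hematologic or nonhematologic criteria. Tolerability required a cycle 1 DLT rate <33%. Primary G-CSF prophylaxis was barred during DLT evaluation; G-CSF was allowed for treatment-emergent neutropenia and as secondary prophylaxis.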
smiles,measurement,setting,value
COc1cccc(OCCCN)c1-c1cc(Nc2cnc(C#N)cn2)n[nH]1 [Prexasertib],Serious AE reported in one patient,"80 mg/m^2, 2 (anemia and thrombocytopenia) related to study treatment, constipation not",3 serious AE
same,TEAE related to study treatment: Anemia,"80 mg/m^2 N = 6, Any grade",3 (50.0) n (%)
same,TEAE related to study treatment: Any,"80 mg/m^2 N = 6, Any grade",6 (100) n (%)
same,TEAE related to study treatment: Atrial fibrillation,"80 mg/m^2 N = 6, Any grade",1 (16.7) n (%)
same,TEAE related to study treatment: Constipation,"80 mg/m^2 N = 6, Any grade",2 (33.3) n (%)
same,TEAE related to study treatment: ECG QT prolonged,"80 mg/m^2 N = 6, Any grade",2 (33.3) n (%)
same,TEAE related to study treatment: Fatigue,"80 mg/m^2 N = 6, Any grade",1 (16.7) n (%)
same,TEAE related to study treatment: Febrile neutropenia,"80 mg/m^2 N = 6, Any grade",1 (16.7) n (%)
same,TEAE related to study treatment: Headache,"80 mg/m^2 N = 6, Any grade",0 n (%)
same,TEAE related to study treatment: Hypocalcemia,"80 mg/m^2 N = 6, Any grade",0 n (%)
same,TEAE related to study treatment: Leukopenia,"80 mg/m^2 N = 6, Any grade",6 (100) n (%)
same,TEAE related to study treatment: Lung infection,"80 mg/m^2 N = 6, Any grade",1 (16.7) n (%)
same,TEAE related to study treatment: Lymphocytopenia,"80 mg/m^2 N = 6, Any grade",2 (33.3) n (%)
same,TEAE related to study treatment: Nausea,"80 mg/m^2 N = 6, Any grade",2 (33.3) n (%)
same,TEAE related to study treatment: Neutropenia,"80 mg/m^2 N = 6, Any grade",5 (83.3) n (%)
same,TEAE related to study treatment: Pyrexia,"80 mg/m^2 N = 6, Any grade",1 (16.7) n (%)
same,TEAE related to study treatment: Rash,"80 mg/m^2 N = 6, Any grade",1 (16.7) n (%)
same,TEAE related to study treatment: Rash maculopapular,"80 mg/m^2 N = 6, Any grade",1 (16.7) n (%)
same,TEAE related to study treatment: SVE (supraventricular extrasystoles),"80 mg/m^2 N = 6, Any grade",1 (16.7) n (%)
same,TEAE related to study treatment: Stomatitis,"80 mg/m^2 N = 6, Any grade",1 (16.7) n (%)
same,TEAE related to study treatment: Thrombocytopenia,"80 mg/m^2 N = 6, Any grade",4 (66.7) n (%)
same,TEAE related to study treatment: Anemia,"80 mg/m^2 N = 6, Grade 3",1 (16.7) n (%)
same,TEAE related to study treatment: Any,"80 mg/m^2 N = 6, Grade 3",2 (33.3) n (%)
same,TEAE related to study treatment: Atrial fibrillation,"80 mg/m^2 N = 6, Grade 3",0 n (%)
same,TEAE related to study treatment: Constipation,"80 mg/m^2 N = 6, Grade 3",0 n (%)
same,TEAE related to study treatment: ECG QT prolonged,"80 mg/m^2 N = 6, Grade 3",0 n (%)
same,TEAE related to study treatment: Fatigue,"80 mg/m^2 N = 6, Grade 3",0 n (%)
same,TEAE related to study treatment: Febrile neutropenia,"80 mg/m^2 N = 6, Grade 3",0 n (%)
same,TEAE related to study treatment: Headache,"80 mg/m^2 N = 6, Grade 3",0 n (%)
same,TEAE related to study treatment: Hypocalcemia,"80 mg/m^2 N = 6, Grade 3",0 n (%)
same,TEAE related to study treatment: Leukopenia,"80 mg/m^2 N = 6, Grade 3",1 (16.7) n (%)
same,TEAE related to study treatment: Lung infection,"80 mg/m^2 N = 6, Grade 3",0 n (%)
same,TEAE related to study treatment: Lymphocytopenia,"80 mg/m^2 N = 6, Grade 3",1 (16.7) n (%)
same,TEAE related to study treatment: Nausea,"80 mg/m^2 N = 6, Grade 3",0 n (%)
same,TEAE related to study treatment: Neutropenia,"80 mg/m^2 N = 6, Grade 3",1 (16.7) n (%)
same,TEAE related to study treatment: Pyrexia,"80 mg/m^2 N = 6, Grade 3",0 n (%)
same,TEAE related to study treatment: Rash,"80 mg/m^2 N = 6, Grade 3",0 n (%)
same,TEAE related to study treatment: Rash maculopapular,"80 mg/m^2 N = 6, Grade 3",0 n (%)
same,TEAE related to study treatment: SVE (supraventricular extrasystoles),"80 mg/m^2 N = 6, Grade 3",0 n (%)
same,TEAE related to study treatment: Stomatitis,"80 mg/m^2 N = 6, Grade 3",0 n (%)
same,TEAE related to study treatment: Thrombocytopenia,"80 mg/m^2 N = 6, Grade 3",2 (33.3) n (%)
same,TEAE related to study treatment: Anemia,"80 mg/m^2 N = 6, Grade 3 + 4",2 (33.3) n (%)
same,TEAE related to study treatment: Any,"80 mg/m^2 N = 6, Grade 3 + 4",6 (100) n (%)
same,TEAE related to study treatment: Atrial fibrillation,"80 mg/m^2 N = 6, Grade 3 + 4",0 n (%)
same,TEAE related to study treatment: Constipation,"80 mg/m^2 N = 6, Grade 3 + 4",0 n (%)
same,TEAE related to study treatment: ECG QT prolonged,"80 mg/m^2 N = 6, Grade 3 + 4",0 n (%)
same,TEAE related to study treatment: Fatigue,"80 mg/m^2 N = 6, Grade 3 + 4",0 n (%)
same,TEAE related to study treatment: Febrile neutropenia,"80 mg/m^2 N = 6, Grade 3 + 4",1 (16.7) n (%)
same,TEAE related to study treatment: Headache,"80 mg/m^2 N = 6, Grade 3 + 4",0 n (%)
same,TEAE related to study treatment: Hypocalcemia,"80 mg/m^2 N = 6, Grade 3 + 4",0 n (%)
same,TEAE related to study treatment: Leukopenia,"80 mg/m^2 N = 6, Grade 3 + 4",4 (66.7) n (%)
same,TEAE related to study treatment: Lung infection,"80 mg/m^2 N = 6, Grade 3 + 4",0 n (%)
same,TEAE related to study treatment: Lymphocytopenia,"80 mg/m^2 N = 6, Grade 3 + 4",1 (16.7) n (%)
same,TEAE related to study treatment: Nausea,"80 mg/m^2 N = 6, Grade 3 + 4",0 n (%)
same,TEAE related to study treatment: Neutropenia,"80 mg/m^2 N = 6, Grade 3 + 4",4 (66.7) n (%)
same,TEAE related to study treatment: Pyrexia,"80 mg/m^2 N = 6, Grade 3 + 4",0 n (%)
same,TEAE related to study treatment: Rash,"80 mg/m^2 N = 6, Grade 3 + 4",0 n (%)
same,TEAE related to study treatment: Rash maculopapular,"80 mg/m^2 N = 6, Grade 3 + 4",0 n (%)
same,TEAE related to study treatment: SVE (supraventricular extrasystoles),"80 mg/m^2 N = 6, Grade 3 + 4",0 n (%)
same,TEAE related to study treatment: Stomatitis,"80 mg/m^2 N = 6, Grade 3 + 4",0 n (%)
same,TEAE related to study treatment: Thrombocytopenia,"80 mg/m^2 N = 6, Grade 3 + 4",3 (50.0) n (%)
same,TEAE related to study treatment: Anemia,"80 mg/m^2 N = 6, Grade 4",1 (16.7) n (%)
same,TEAE related to study treatment: Any,"80 mg/m^2 N = 6, Grade 4",4 (66.7) n (%)
same,TEAE related to study treatment: Atrial fibrillation,"80 mg/m^2 N = 6, Grade 4",0 n (%)
same,TEAE related to study treatment: Constipation,"80 mg/m^2 N = 6, Grade 4",0 n (%)
same,TEAE related to study treatment: ECG QT prolonged,"80 mg/m^2 N = 6, Grade 4",0 n (%)
same,TEAE related to study treatment: Fatigue,"80 mg/m^2 N = 6, Grade 4",0 n (%)
